These results are taken from ChEMBL document CHEMBL5223167, “Synthesis of Novel Kidney-Type Glutaminase Allosteric Inhibitors Targeting the Critical Lys-320 Residue” (ACS Med Chem Lett, 2023).

Data set [1] has as its target Glutamate dehydrogenase 1, mitochondrial (Bos taurus) (UniProt P00366). Briefly: Inhibition of bovine GDH using glutamate as substrate preincubated for 0.5 hrs followed by substrate addition and further incubated for 1 hr in presence of NADP+ by EZMTT reagent based assay.
For data set [2], the system named is HCT-116. Briefly: Antiproliferative activity against human HCT-116 cells assessed as growth rate at 1 uM measured after 2 to 24 hrs by EZMTT assay (reference value: 100%). Type of data set: functional. The settings on record: for growth at 1 µM: Homo sapiens, HCT-116, time 2-24 hrs, read-out: Activity.
The test system of data set [3] is HCT-116. Briefly: Antiproliferative activity against human HCT-116 cells assessed as growth rate at 10 uM measured after 2 to 24 hrs by EZMTT assay (reference value: 100%). The following applies: for growth at 10 µM: Homo sapiens, HCT-116, time 2-24 hrs, read-out: Activity. Type of data set: functional.
Data set [4] deals with HCT-116. Briefly: Antiproliferative activity against human HCT-116 cells assessed as growth rate at 3 uM measured after 2 to 24 hrs by EZMTT assay (reference value: 100%). Type of data set: functional. The following applies: for growth at 3 µM: Homo sapiens, HCT-116, time 2-24 hrs, read-out: Activity.
The nature of data set [5]: Stability of compound. Type of data set: physicochemical.
Data set [6] has as its target T1, Glutaminase kidney isoform, mitochondrial (Homo sapiens) (UniProt O94925).
T1 sequence (whole entry): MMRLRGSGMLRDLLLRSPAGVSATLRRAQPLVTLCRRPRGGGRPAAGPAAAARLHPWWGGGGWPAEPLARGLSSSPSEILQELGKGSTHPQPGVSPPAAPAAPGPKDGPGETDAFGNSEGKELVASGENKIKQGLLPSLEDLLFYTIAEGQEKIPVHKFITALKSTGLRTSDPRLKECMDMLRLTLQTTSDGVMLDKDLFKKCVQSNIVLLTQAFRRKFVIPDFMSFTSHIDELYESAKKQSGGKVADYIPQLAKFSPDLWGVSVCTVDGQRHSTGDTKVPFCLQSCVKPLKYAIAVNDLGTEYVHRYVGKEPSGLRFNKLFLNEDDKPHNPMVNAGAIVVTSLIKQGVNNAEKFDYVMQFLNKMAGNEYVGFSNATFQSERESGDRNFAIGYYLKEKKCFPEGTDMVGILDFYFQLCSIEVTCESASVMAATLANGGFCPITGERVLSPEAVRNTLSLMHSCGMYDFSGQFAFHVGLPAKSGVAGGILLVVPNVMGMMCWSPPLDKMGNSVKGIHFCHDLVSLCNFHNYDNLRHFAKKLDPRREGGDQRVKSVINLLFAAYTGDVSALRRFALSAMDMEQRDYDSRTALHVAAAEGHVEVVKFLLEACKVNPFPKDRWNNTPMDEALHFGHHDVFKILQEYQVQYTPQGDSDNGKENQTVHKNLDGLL
Briefly: Covalent inhibition of wild type human KGA using glutamine as substrate at 10 uM preincubated for 0.5 hrs followed by substrate addition and measured after 4 hrs by EZMTT reagent based assay. The following applies: time 4.5 hrs. In short, it runs like this:
(§1)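 Human KGA, either wild-type or the K320A mutant, is pre-incubated with or without compound at 10 μM before the enzyme activity assay.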

The target of data set [7] is T2, Glutaminase kidney isoform, mitochondrial (Homo sapiens, UniProt O94925).
T2 sequence (O94925 whole entry): T1 sequence (whole entry)
Briefly: Binding affinity to wild type human KGA assessed as covalent bond formation by measuring dissociation constant by biomolecular interaction assay.

The nature of data set [8]: Metabolic stability in mouse liver microsomes assessed as parent compound remaining measured for 2 hrs by HPLC analysis. Type of data set: ADME, Microsome. The following applies: read-out: Stability. In short, it runs like this: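 Compound is incubated with mouse liver microsomes for 2 h. The parent level remaining is quantified by HPLC, with coumarin as the reference control.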

For data set [9], the species on record is Homo sapiens. Briefly: Binding affinity to alanine residue of human KGA K320A mutant assessed as covalent bond formation.
The nature of data set [10]: Half life in ICR mouse at […], iv measured for 24 hrs by HPLC analysis. Type of data set: ADME, organism-based. The settings on record: in vivo.
The species named for data set [11] is Homo sapiens. Briefly: Inhibition of biotinylated N-[6-[4-[5-[[2-(2-pyridyl)acetyl]amino]-1,3,4-thiadiazol-2-yl]butyl]pyridazin-3-yl]-2-[3-(trifluoromethoxy)phenyl]acetamide binding to human KGA K320A mutant by biomolecular interaction assay. The settings on record: dose 0-3 µM.
For data set [12], the species on record is Homo sapiens. Briefly: Covalent inhibition of human KGA K320A mutant using glutamine as substrate at 10 uM preincubated for 0.5 hrs followed by substrate addition and measured after 4 hrs by EZMTT reagent based assay. The settings on record: time 4.5 hrs. In short, it runs like this: as §1
The target of data set [13] is T2, Glutaminase kidney isoform, mitochondrial. Briefly: Inhibition of human KGA using glutamine as substrate preincubated for 0.5 hrs followed by substrate addition and measured after 4 hrs by EZMTT reagent based assay.
Data set [14] has as its target T1, Glutaminase kidney isoform, mitochondrial (Homo sapiens). Briefly: Inhibition of biotinylated N-[6-[4-[5-[[2-(2-pyridyl)acetyl]amino]-1,3,4-thiadiazol-2-yl]butyl]pyridazin-3-yl]-2-[3-(trifluoromethoxy)phenyl]acetamide binding to wild type human KGA at >300 nM by biomolecular interaction assay.
Data set [15] has as its system A549. Briefly: Induction of ROS production in human A549 cells at 5 to 10 uM incubated for 12 hrs by dichlorodihydro-fluorescein diacetate probe based fluorescence microscopic analysis. Type of data set: functional, cell-based. The following applies: dose 5-10 µM.
Data set [16] can be described thus: Clearance in ICR mouse at […], iv measured for 24 hrs by HPLC analysis. Type of data set: ADME, organism-based. The settings on record: in vivo.
The test system of data set [17] is A549. Briefly: Inhibition of colony formation in human A549 cells assessed as reduction in number and size of colonies incubated for 14 days by crystal violet staining based assay. Type of data set: functional, cell-based. The settings on record: dose 1-5 µM, time 14.0 day.
Data set [18] relates to HCT-116. Briefly: Antiproliferative activity against human HCT-116 cells assessed as inhibition of cell growth by measuring fold improvement in IC50 incubated for 5 days by EZMTT assay relative to control. Type of data set: functional. The settings on record: time 5 day.
Data set [19] has as its system H22. Briefly: Antiproliferative activity against mouse H22 cells assessed as inhibition of cell growth by measuring fold improvement in IC50 incubated for 5 days by EZMTT assay relative to control. Type of data set: functional. The following applies: time 5 day.

Activity calls are given as the source filed them.

Glutamate dehydrogenase 1, mitochondrial (Bos taurus), sequence (P00366 whole entry): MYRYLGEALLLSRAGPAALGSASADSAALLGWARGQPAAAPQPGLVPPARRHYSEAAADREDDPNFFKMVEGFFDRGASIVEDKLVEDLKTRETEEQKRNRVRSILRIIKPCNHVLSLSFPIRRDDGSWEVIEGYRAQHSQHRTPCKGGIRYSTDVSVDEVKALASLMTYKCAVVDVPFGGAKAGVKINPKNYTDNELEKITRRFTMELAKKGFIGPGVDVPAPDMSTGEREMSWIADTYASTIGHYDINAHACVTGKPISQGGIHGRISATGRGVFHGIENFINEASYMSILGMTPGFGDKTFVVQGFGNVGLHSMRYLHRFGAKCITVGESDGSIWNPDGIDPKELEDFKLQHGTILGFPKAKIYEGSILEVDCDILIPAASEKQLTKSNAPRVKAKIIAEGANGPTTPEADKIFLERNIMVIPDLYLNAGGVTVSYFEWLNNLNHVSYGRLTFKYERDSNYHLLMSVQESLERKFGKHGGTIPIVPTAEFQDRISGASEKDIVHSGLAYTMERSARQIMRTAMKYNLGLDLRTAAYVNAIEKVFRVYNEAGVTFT

Take `O=C(Cc1cccc(OC(F)(F)F)c1)Nc1ccc(CCCCc2nnc(NC(=O)Cc3ccccn3)s2)nn1`: the inhibition (commonly the change of the read-out against control, counted positive when it falls) in data set [1] is “inactive”. The Activity is 19.1% in data set [2] (time 2-24 hrs), 14.1% in data set [3] (time 2-24 hrs) and 17% in data set [4] (time 2-24 hrs).

For `C=CC(=O)Nc1ccc(CCCCc2nnc(NC(=O)Cc3ccccn3)[se]2)nn1`, the inhibition result in data set [1] is “inactive”. Further, the Stability entry in [5] is “Unstable”.

With `C=CC(=O)Nc1ccc(CCCCc2nnc(NC(=O)Cc3cc4ccccc4n3C)s2)nn1`, the inhibition entry in [1] is “inactive”. The Stability entry in data set [5] was “Unstable”.

With `O=C(/C=C/c1cc(F)ccc1F)Nc1ccc(CCCCc2nnc(NC(=O)Cc3ccccn3)[se]2)nn1`, the inhibition entry in [1] is “inactive”. The Stability result in data set [5] was “Unstable”.

As for `O=C(/C=C/c1ccc2c(c1)OCO2)Nc1ccc(CCCCc2nnc(NC(=O)Cc3ccccn3)[se]2)nn1`, the inhibition entry in data set [1] and in data set [12] was “inactive” in each case. The growth at 1 µM in data set [2] was found to be 14.3%. In addition, the inhibition was 100% in data set [6], “Dose-Dependent Effect” in [11] and “Dose-Dependent Effect” in [17]. Moreover, the Kd (as a rule, the free concentration of one partner at which half of the binding sites on the other are occupied at equilibrium, for simple one-to-one binding) in [7] was at most 0.001 nM. Further, the Stability entry in data set [5] is listed as “Stable”. Besides, the remaining at 2 h in data set [8] was 74%. In [9], the result was inactive. Besides, in data set [10], the half-life (in general, the time needed for the level to fall by half in the phase considered) is 4.89 h. In addition, in data set [13], inhibition was half-maximal at 50 nM (IC50). Moreover, in data set [3], the growth at 10 µM was found to be 6.3%. In addition, the growth at 3 µM in data set [4] came to 6%. The inhibition entry in data set [14] is “Active”. Further, the outcome in [15] was Active. In data set [16], the clearance (as a rule, the rate of elimination divided by the concentration) is 327 mL/min/kg.

As to `O=c1ccc2ccccc2o1` [COUMARIN], in data set [8], the remaining at 2 h was found to be 61%.

Regarding `C=CC(=O)Nc1ccc(CCCCc2nnc(NC(=O)Cc3ccccn3)s2)nn1`, in [1], the inhibition entry is “inactive”. Further, in [5], the Stability entry is reported as “Unstable”.

Consider `O=C(/C=C/c1ccc2c(c1)OCO2)Nc1ccc(CCCCc2nnc(NC(=O)Cc3ccccn3)s2)nn1`, for which the inhibition result in [1] and in data set [12] was “inactive” in each case. The results for the “fold change (FC)” value in [18] and in data set [19] were 3 and 30, respectively. For the same compound, the growth at 1 µM in data set [2] is 11.9%. Also, the inhibition in data set [6] was 100%; in data set [11] it was “Dose-Dependent Effect”; in data set [17] it was “Dose-Dependent Effect”. The Kd in data set [7] was at most 0.001 nM. In addition, in data set [5], the Stability entry was “Stable”. Also, in [8], the remaining at 2 h turned out to be 83%. In addition, the result in [9] was inactive. In addition, the half-life in [10] was 3.37 h. For the same compound, in data set [13], the IC50 (commonly the point on the concentration scale where inhibition reaches its midpoint) is 28 nM. In addition, the growth at 10 µM in data set [3] was found to be 6.1%. The growth at 3 µM in [4] came to 7.6%. The inhibition entry in data set [14] was “Active”. Besides, the outcome in [15] was Active. The clearance in [16] is 582 mL/min/kg.

For the compound `C=C(C(=O)Nc1ccc(CCCCc2nnc(NC(=O)Cc3ccccn3)[se]2)nn1)c1cccc(OC(F)(F)F)c1`, the inhibition result in [1] is “inactive”. Besides, the Stability result in [5] is “Unstable”.
